Reference: PubChem BioAssay AID504538 (Southern Research Specialized Biocontainment Screening …, 2011)
Calls of active or inactive are those of the source. How the calls were made is not given here.

Legend:
[1] = test system: E. coli EV36 T7 phage lysis, OD600 3 h; experiment: T7 lysis protection in EV36 bacteria – E. coli EV36, T7 phage, set 2, counter-screen for bacterial capsule biogenesis inhibitors, dose response (AID 504538)
Summary of the method: (§1)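 Detection: optical density at 600 nm, 3 h after phage infection; assay system: Escherichia coli EV36, K1 and K-12 hybrid strain; also added: T7 bacteriophage infection after compound pre-exposure; schedule: 1.5 h compound pre-exposure at 37 °C with shaking, 3 h post-infection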

[2] = as above; conditions: E. coli EV36 T7 phage lysis, OD600 3 h; at 100 µM (top of the series)
Summary of the method: as §1

| SMILES | IC50 [1] | phage lysis inhibition [2] |
| --- | --- | --- |
| NC(N)=N/N=C/c1ccc(OCc2ccccc2)cc1 | 45 µM (inactive) | – |
| N=C(N)SCCc1cccc(CCSC(=N)N)c1 | – | 99.9% (inactive) |
| CCN(CC)c1ccc2c(-c3ccc(S(=O)(=O)O)cc3S(=O)(=O)O)c3ccc(=[N+](CC)CC)cc-3oc2c1 | – | 110% (inactive) |
| Cc1cccc(-c2cc(C(=O)O)c3ccccc3n2)c1 | – | 102% (inactive) |
| COc1ccc(-c2cc(C(=O)O)c3ccccc3n2)cc1 | – | 102% (inactive) |
| COc1cc(/C=N/N=C(N)N)ccc1OCc1ccccc1Cl | 44 µM (inactive) | – |
| O=C1c2c(O)ccc(O)c2C(=O)c2c(NCCNCCO)ccc(NCCNCCO)c21 | – | 140% (inactive) |
| O=C(Nc1cccc(C2=NCCN2)c1)Nc1cccc(C2=NCCN2)c1 | – | 88.6% (inactive) |
